One data set relates to Rattus norvegicus. As to the kind of experiment: Antihyperalgesic activity in MIA induced Sprague-Dawley rat assessed as increased joint compression thresholds at 0.3 mg/kg, po administered once daily for 3 consecutive days and measured after 2 to 4 hrs. Format: functional, organism-based. The note with it: time 3.0 day. The essentials:
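Male Sprague-Dawley rats (220–270 g), isoflurane-anesthetized, given 2 mg MIA in 0.9% saline (50 μl) intra-articular into the knee. From day 14, oral dosing at 10 ml/kg once daily for 3 days in 4% 2-hydroxypropyl-β-cyclodextrin/1% ethanol in 0.01 M HCl. Celecoxib 30 mg/kg in 0.5% methylcellulose twice daily. Joint compression threshold by digital Randall-Selitto at 2 and 4 h postdose on days 1 and 3; n = 10/group.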

The target in data set [1] is T1, Fatty-acid amide hydrolase 1 (Rattus norvegicus) (UniProt P97612).
T1 sequence (whole entry): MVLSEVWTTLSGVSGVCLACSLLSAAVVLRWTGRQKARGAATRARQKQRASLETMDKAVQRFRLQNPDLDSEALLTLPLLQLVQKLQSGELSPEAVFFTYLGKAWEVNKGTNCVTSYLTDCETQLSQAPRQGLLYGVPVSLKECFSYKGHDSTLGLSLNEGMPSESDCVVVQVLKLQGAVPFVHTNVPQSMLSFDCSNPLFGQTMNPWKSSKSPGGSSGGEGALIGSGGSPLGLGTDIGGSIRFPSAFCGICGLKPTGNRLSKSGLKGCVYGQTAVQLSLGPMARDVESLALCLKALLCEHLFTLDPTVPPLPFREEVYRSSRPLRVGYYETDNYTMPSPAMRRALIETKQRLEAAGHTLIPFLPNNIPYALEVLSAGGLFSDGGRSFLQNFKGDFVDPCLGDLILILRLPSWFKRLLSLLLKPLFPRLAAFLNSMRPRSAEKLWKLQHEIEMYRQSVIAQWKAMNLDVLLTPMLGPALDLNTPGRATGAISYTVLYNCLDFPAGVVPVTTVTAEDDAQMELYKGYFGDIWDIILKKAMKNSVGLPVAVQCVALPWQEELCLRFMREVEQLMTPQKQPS
As to the kind of experiment: In vivo inhibition of FAAH in CFA induced Sprague-Dawley rat plasma assessed as elevation of NAE level at 0.1 to 10 mg/kg, po. Format: functional, organism-based. Conditions: dose 0.1-10 mg/kg. The essentials:
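Lipid (NAE) levels in rat brain and plasma measured by LC/MS after oral dosing in CFA rats; n = 3 rats/group. Time-course samples taken at 1, 2, 4, 8, 24 h after 1 mg/kg.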

The subject of data set [2] is Mus musculus. Kind of data set: In vivo inhibition of rhodamine-azide tagged FAAH expressed in mouse brain at 10 mg/kg, po by CC-ABPP method based in-gel fluorescence scanning analysis. Format: functional, organism-based.
A short description of data set [3]: Ratio of drug concentration in CFA induced Sprague-Dawley rat brain to plasma at 0.1 to 10 mg/kg, po by LC/MS analysis. The note with it: brain and plasma, dose 0.1-10 mg/kg. Format: ADME, organism-based. Put shortly: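 Male Sprague-Dawley rats (200–250 g) received 150 μl CFA (1 mg/ml suspension in mineral oil) into the plantar hind paw. On day 5 they were dosed orally at 0.003–10 mg/kg as a nanocrystalline suspension in 2% polyvinylpyrrolidone/0.15% SDS in H₂O at 10 ml/kg. Drug levels were measured in brain tissue and plasma in the dose-response study, where PWTs were read at 4 h post-dose.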

Data set [4] can be described thus: Ratio of drug concentration in rat brain to plasma at 1 mg/kg, po administered for 4 hrs by LC/MS analysis. Format: ADME, organism-based. The note with it: brain and plasma. Put shortly: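 Male Sprague-Dawley rats received a single oral dose of 1 mg/kg. Plasma (ng/ml) and brain (ng/g tissue) drug levels were measured at 1, 2, 4, 8 and 24 h after dosing.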
For data set [5], the target named is T2, Fatty-acid amide hydrolase 1 (Mus musculus) (UniProt O08914).
T2 sequence (whole entry): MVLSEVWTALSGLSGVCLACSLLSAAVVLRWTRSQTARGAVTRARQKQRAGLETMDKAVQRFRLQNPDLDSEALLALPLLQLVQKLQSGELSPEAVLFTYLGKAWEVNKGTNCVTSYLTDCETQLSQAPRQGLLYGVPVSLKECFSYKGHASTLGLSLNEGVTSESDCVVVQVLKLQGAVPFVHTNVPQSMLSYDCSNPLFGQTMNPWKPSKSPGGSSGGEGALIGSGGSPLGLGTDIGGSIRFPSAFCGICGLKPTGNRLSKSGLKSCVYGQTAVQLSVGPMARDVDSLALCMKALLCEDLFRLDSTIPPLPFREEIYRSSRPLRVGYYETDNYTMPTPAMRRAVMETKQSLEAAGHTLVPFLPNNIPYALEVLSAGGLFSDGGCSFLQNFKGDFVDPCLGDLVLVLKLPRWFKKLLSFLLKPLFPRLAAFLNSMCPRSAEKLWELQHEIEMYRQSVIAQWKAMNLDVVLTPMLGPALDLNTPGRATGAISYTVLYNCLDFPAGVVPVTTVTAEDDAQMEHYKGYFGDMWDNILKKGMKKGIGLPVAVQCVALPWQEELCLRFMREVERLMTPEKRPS
As to the kind of experiment: Inhibition of FAAH in mouse brain at 100 uM in presence of FP-rhodamine by competitive activity-based protein profiling method. Format: tissue-based. The essentials:
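Competitive ABPP on human and mouse brain, liver and heart proteomes (membrane and soluble fractions), exposed to compound at 10 or 100 μM or to DMSO. Serine hydrolases were then labeled with FP-rhodamine. Gels were read by fluorescence scanning, and loss of band labeling (FAAH or other hydrolases by kDa) was judged.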

Data set [6] relates to Mus musculus. As to the kind of experiment: Antinociceptive activity in C57BL6/J mouse assessed as increased tail withdrawal latency at 1 to 10 mg/kg, po administered for 4 hrs. Format: functional, organism-based. The note with it: dose 1-10 mg/kg. Put shortly: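 Male C57BL/6J mice, 7 weeks old, n = 8/group, dosed orally at 1 or 10 mg/kg in PEG 300 (4 ml/kg). Tetrad tested 4 h postdose: locomotor activity, tail-immersion thermal nociception, catalepsy (assessed 60 s), body temperature. Means ± S.E.M. versus vehicle.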

Calls of active or inactive are those of the source.

As usually defined, the Kp is the ratio of the level in a tissue or fluid to that in plasma or blood.

For `O=C(Nc1cccnn1)N1CCC(=Cc2cccc(Oc3ccc(C(F)(F)F)cn3)c2)CC1`, the result with Rattus norvegicus was Active. Further, the inhibition result (in data set [1]; in the data set with Mus musculus [2]; in data set [5]) was “Active” each time. Also, the Kp in data set [3] is 1.3. Besides, in data set [4], the Kp at 4 h turned out to be 1.6. Besides, the Activity entry with Mus musculus [6] is “Toxic”.
